From ChEMBL document CHEMBL3526106, “Cytochrome P450 regulation by α-tocopherol in Pxr-null and PXR-humanized mice” (Drug Metab Dispos, 2013)

Tests used:
Parameters in all cases: dose 500 mg/kg
Conditions in all cases: in vivo, po
Mus musculus [1] = assay: Drug metabolism in male PXR null mouse assessed as urinary alpha-carboxyethylhydroxychroman glycine level at 500 mg/kg for 7 to 14 days dosed through vitamin E-deficient base diet by UPLC-ESI-QTOFMS method based metabolomics analysis; format: ADME, organism-based, Urine
How it was run: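 Male mice from three weeks of age on vitamin E deficient diet; at eight weeks, 24 h predose urine in metabolic cages, then half switched to the same diet supplemented with 500 mg/kg DL-α-tocopheryl acetate. 24 h urine collected at nine and 10 weeks. Urinary metabolites quantitated by UPLC-MRM on triple-quadrupole MS against authentic standards and calibration curves, normalized to urinary creatinine (µmol/mmol creatinine); mean ± SEM, two-tailed unpaired t-test.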

Mus musculus [2] = assay: Induction of Cyp4f15 gene expression in wild type mouse liver at 500 mg/kg for 7 to 14 days dosed through vitamin E-deficient base diet by qPCR method; format: ADME, organism-based
How it was run: (§1)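 Male mice (wild-type, Pxr-null, hPXR; NCI-bred) on vitamin E-deficient diet from 3 weeks of age; at 8 weeks half switched to same base diet supplemented with 500 mg/kg DL-α-tocopheryl acetate, rest kept deficient. Livers harvested at 9 and 10 weeks. qPCR: 25 ng cDNA, 150 nM each primer, SYBR Green, triplicate; comparative Ct vs β-actin; fold change enriched vs deficient diet; mean ± SEM, two-tailed unpaired t-test.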

Mus musculus [3] = assay: Effect on Ugt1a10 gene expression in wild type mouse liver at 500 mg/kg for 7 to 14 days dosed through vitamin E-deficient base diet by qPCR method; format: ADME, organism-based
How it was run: (§2)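 Male mice on vitamin E deficient diet, switched at eight weeks to the same diet with 500 mg/kg DL-α-tocopheryl acetate (controls kept deficient); killed at nine or 10 weeks, livers flash frozen. Hepatic mRNA by SYBR Green qPCR with 25 ng cDNA and 150 nM primers, triplicate reactions; comparative threshold cycle method against β-actin, fold change versus deficient diet; mean ± SEM, two-tailed t-test.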

Mus musculus [4] = assay: Drug metabolism in male PXR null mouse assessed as urinary alpha-carboxymethylbutylhydroxychroman glucuronide level at 500 mg/kg for 7 to 14 days dosed through vitamin E-deficient base diet by UPLC-ESI-QTOFMS method based metabolomics analysis; format: ADME, organism-based, Urine
Mus musculus [5] = assay: Effect on Ugt2b34 gene expression in male PXR null mouse liver at 500 mg/kg for 7 to 14 days dosed through vitamin E-deficient base diet by qPCR method; format: ADME, organism-based; how it was run: as §2
Mus musculus [6] = assay: Drug metabolism in male wild type mouse assessed as urinary alpha-carboxymethylbutylhydroxychroman glucuronide level at 500 mg/kg for 7 to 14 days dosed through vitamin E-deficient base diet by UPLC-ESI-QTOFMS method based metabolomics analysis; format: ADME, organism-based, Urine
Mus musculus [7] = assay: Induction of Cyp3a11 gene expression in male PXR null mouse liver at 500 mg/kg for 7 to 14 days dosed through vitamin E-deficient base diet by qPCR method; format: ADME, organism-based; how it was run: as §2
Mus musculus [8] = assay: Effect on Ugt1a7c gene expression in male PXR null mouse liver at 500 mg/kg for 7 to 14 days dosed through vitamin E-deficient base diet by qPCR method; format: ADME, organism-based; how it was run: as §2
Mus musculus [9] = assay: Effect on Ugt1a7c gene expression in wild type mouse liver at 500 mg/kg for 7 to 14 days dosed through vitamin E-deficient base diet by qPCR method; format: ADME, organism-based; how it was run: as §2
Mus musculus [10] = assay: Effect on Ugt1a10 gene expression in male PXR-humanized mouse liver at 500 mg/kg for 7 to 14 days dosed through vitamin E-deficient base diet by qPCR method; format: ADME, organism-based; how it was run: as §2
Mus musculus [11] = assay: Effect on Ugt1a6a gene expression in male PXR null mouse liver at 500 mg/kg for 7 to 14 days dosed through vitamin E-deficient base diet by qPCR method; format: ADME, organism-based; how it was run: as §2
Mus musculus [12] = assay: Effect on Ugt1a6b gene expression in wild type mouse liver at 500 mg/kg for 7 to 14 days dosed through vitamin E-deficient base diet by qPCR method; format: ADME, organism-based; how it was run: as §2
Mus musculus [13] = assay: Effect on Ugt1a1 gene expression in male PXR-humanized mouse liver at 500 mg/kg for 7 to 14 days dosed through vitamin E-deficient base diet by qPCR method; format: ADME, organism-based; how it was run: as §2
Mus musculus [14] = assay: Effect on Ugt2b5 gene expression in male PXR null mouse liver at 500 mg/kg for 7 to 14 days dosed through vitamin E-deficient base diet by qPCR method; format: ADME, organism-based; how it was run: as §2
Mus musculus [15] = assay: Effect on Ugt1a1 gene expression in male PXR null mouse liver at 500 mg/kg for 7 to 14 days dosed through vitamin E-deficient base diet by qPCR method; format: ADME, organism-based; how it was run: as §2
Mus musculus [16] = assay: Induction of Cyp4f13 gene expression in male PXR null mouse liver at 500 mg/kg for 7 to 14 days dosed through vitamin E-deficient base diet by qPCR method; format: ADME, organism-based; how it was run: as §1
Mus musculus [17] = assay: Induction of Cyp2c39 gene expression in male PXR-humanized mouse liver at 500 mg/kg for 7 to 14 days dosed through vitamin E-deficient base diet by qPCR method; format: ADME, organism-based; how it was run: as §2
Mus musculus [18] = assay: Effect on Ugt2b5 gene expression in wild type mouse liver at 500 mg/kg for 7 to 14 days dosed through vitamin E-deficient base diet by qPCR method; format: ADME, organism-based; how it was run: as §2
Mus musculus [19] = assay: Induction of Cyp3a11 gene expression in male PXR-humanized mouse liver at 500 mg/kg for 7 to 14 days dosed through vitamin E-deficient base diet by qPCR method; format: ADME, organism-based; how it was run: as §1
Mus musculus [20] = assay: Effect on Ugt2b34 gene expression in male PXR-humanized mouse liver at 500 mg/kg for 7 to 14 days dosed through vitamin E-deficient base diet by qPCR method; format: ADME, organism-based; how it was run: as §2
Mus musculus [21] = assay: Induction of Cyp4f15 gene expression in male PXR-humanized mouse liver at 500 mg/kg for 7 to 14 days dosed through vitamin E-deficient base diet by qPCR method; format: ADME, organism-based; how it was run: as §1
Mus musculus [22] = assay: Drug metabolism in male PXR null mouse assessed as urinary alpha-carboxyethylhydroxychroman glucuronide level at 500 mg/kg for 7 to 14 days dosed through vitamin E-deficient base diet by UPLC-ESI-QTOFMS method based metabolomics analysis; format: ADME, organism-based, Urine
Mus musculus [23] = assay: Induction of Cyp4f14 gene expression in male PXR null mouse liver at 500 mg/kg for 7 to 14 days dosed through vitamin E-deficient base diet by qPCR method; format: ADME, organism-based; how it was run: as §1
Mus musculus [24] = assay: Drug metabolism in male wild type mouse assessed as urinary alpha-carboxyethylhydroxychroman glycine level at 500 mg/kg for 7 to 14 days dosed through vitamin E-deficient base diet by UPLC-ESI-QTOFMS method based metabolomics analysis; format: ADME, organism-based, Urine
Mus musculus [25] = assay: Induction of Cyp4f16 gene expression in wild type mouse liver at 500 mg/kg for 7 to 14 days dosed through vitamin E-deficient base diet by qPCR method; format: ADME, organism-based; how it was run: as §1
Mus musculus [26] = assay: Induction of Cyp4f14 gene expression in male PXR-humanized mouse liver at 500 mg/kg for 7 to 14 days dosed through vitamin E-deficient base diet by qPCR method; format: ADME, organism-based; how it was run: as §1
Mus musculus [27] = assay: Effect on Ugt2b5 gene expression in male PXR-humanized mouse liver at 500 mg/kg for 7 to 14 days dosed through vitamin E-deficient base diet by qPCR method; format: ADME, organism-based; how it was run: as §2
Mus musculus [28] = assay: Induction of Cyp4f18 gene expression in wild type mouse liver at 500 mg/kg for 7 to 14 days dosed through vitamin E-deficient base diet by qPCR method; format: ADME, organism-based; how it was run: as §1
Mus musculus [29] = assay: Induction of Cyp4f15 gene expression in male PXR null mouse liver at 500 mg/kg for 7 to 14 days dosed through vitamin E-deficient base diet by qPCR method; format: ADME, organism-based; how it was run: as §1

CC(=O)Oc1c(C)c(C)c2c(c1C)CCC(C)(CCCC(C)CCCC(C)CCCC(C)C)O2 (racemic) [alpha-TOCHOPHERYL ACETATE]
Drug metabolism (Mus musculus [1]): metabolite_detected | Activity (Mus musculus [2]): Not Active | Activity (Mus musculus [3]): Not Active | Drug metabolism (Mus musculus [4]): metabolite_detected | Activity (Mus musculus [5]): Not Active | Drug metabolism (Mus musculus [6]): metabolite_detected | Activity (Mus musculus [7]): Not Active | Activity (Mus musculus [8]): Not Active | Activity (Mus musculus [9]): Not Active | Activity (Mus musculus [10]): Not Active | Activity (Mus musculus [11]): Not Active | Activity (Mus musculus [12]): Not Active | Activity (Mus musculus [13]): Not Active | Activity (Mus musculus [14]): Not Active | Activity (Mus musculus [15]): Not Active | Activity (Mus musculus [16]): Not Active | Activity (Mus musculus [17]): Not Active | Activity (Mus musculus [18]): Not Active | Activity (Mus musculus [19]): Not Active | Activity (Mus musculus [20]): Not Active | Activity (Mus musculus [21]): Not Active | Drug metabolism (Mus musculus [22]): metabolite_detected | Activity (Mus musculus [23]): Not Active | Drug metabolism (Mus musculus [24]): metabolite_detected | Activity (Mus musculus [25]): Not Active | Activity (Mus musculus [26]): Not Active | Activity (Mus musculus [27]): Not Active | Activity (Mus musculus [28]): Not Active | Activity (Mus musculus [29]): Not Active
